Common to all, as to type: functional, cell-based
Test [1] has as its target T1, Melanocortin receptor 4 (Homo sapiens, UniProt P32245). Put plainly: Agonist activity at EYFP-fused human MC4R expressed in HEK293 cells assessed as increase in cAMP accumulation after 30 mins by luminescent enzymatic complementation based assay. A general note: cAMP levels reflect the balance of adenylyl cyclase and phosphodiesterase activity.
The target in test [2] is T2, Melanocortin receptor 5 (Homo sapiens, UniProt P33032). Put plainly: Agonist activity at EYFP-fused human MC5R expressed in HEK293 cells after 16 to 20 hrs by CRE-driven reporter assay relative to alpha-MSH. In short, it runs like this:
(§1)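 HEK293 monoclonal lines carrying a single receptor/9×CRE-d2EYFP construct, selected with puromycin and FACS-sorted, kept in low-fluorescence DMEM. EYFP imaged with bright-field images, normalized to cell coverage, corrected for unstimulated cells and scaled to α-MSH maximum. Four-parameter fit constrained to minimum 0, at least three independent experiments.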

Test [3] concerns the target T3, Melanocortin receptor 3 (Homo sapiens, UniProt P41968). Put plainly: Agonist activity at EYFP-fused human MC3R expressed in HEK293 cells after 16 to 20 hrs by CRE-driven reporter assay relative to alpha-MSH. In short, it runs like this:
as §1
For orientation: In a reporter assay the amount or activity of a reporter protein is the signal.

Test [4] addresses T2, Melanocortin receptor 5. Put plainly: Agonist activity at EYFP-fused human MC5R expressed in HEK293 cells after 16 to 20 hrs by CRE-driven reporter assay. In short, it runs like this:
as §1

The target of test [5] is T1, Melanocortin receptor 4. Put plainly: Agonist activity at EYFP-fused human MC4R expressed in HEK293 cells after 16 to 20 hrs by CRE-driven reporter assay.
Test [6] has as its target T3, Melanocortin receptor 3. Put plainly: Agonist activity at EYFP-fused human MC3R expressed in HEK293 cells after 16 to 20 hrs by CRE-driven reporter assay. In short, it runs like this: as §1
Test [7] deals with T2, Melanocortin receptor 5. Put plainly: Agonist activity at EYFP-fused human MC5R expressed in HEK293 cells at 3000 nM after 16 to 20 hrs by CRE-driven reporter assay relative to alpha-MSH. In short, it runs like this: (§2)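 HEK293 monoclonal lines carrying a single receptor/9×CRE-d2EYFP construct, selected with puromycin and FACS-sorted, kept in low-fluorescence DMEM. Seeded at 50,000 cells/well and treated after 24 h for 16–20 h with 11-point 3-fold dilutions (3.3 μM to […]) in triplicate, vehicle 0.5% v/v DMSO. EYFP imaged with bright-field images, normalized to cell coverage, corrected for unstimulated cells and scaled to α-MSH maximum. Four-parameter fit constrained to minimum 0, at least three independent experiments.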

In test [8] the target is T3, Melanocortin receptor 3. Put plainly: Agonist activity at EYFP-fused human MC3R expressed in HEK293 cells at 3000 nM after 16 to 20 hrs by CRE-driven reporter assay relative to alpha-MSH. In a few lines:
as §2

Test [9] concerns the target T1, Melanocortin receptor 4. Put plainly: Agonist activity at EYFP-fused human MC4R expressed in HEK293 cells assessed as increase in cAMP accumulation at 3000 nM after 30 mins by luminescent enzymatic complementation based assay relative to alpha-MSH. In a few lines: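 MC4R-expressing HEK293 cells seeded at 50,000/well and switched after 24 h to HBSS with 500 μM IBMX. Ligand was added as 11-point series in triplicate for 30 min. Cells were lysed and incubated with enzyme fragments and substrate at room temperature in the dark for at least 4 h. Luminescence from enzyme complementation was background-corrected and normalized to the α-MSH maximum, with at least three independent experiments.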

Test [10] addresses T1, Melanocortin receptor 4. Put plainly: Agonist activity at EYFP-fused human MC4R expressed in HEK293 cells at 3000 nM after 16 to 20 hrs by CRE-driven reporter assay relative to alpha-MSH. In short, it runs like this: as §2

SMILES strings stand for the structures.

By EC50 is commonly meant the concentration giving half of the maximal effect. In general, Emax refers to the greatest response seen or fitted, relative to the assay's reference.

T1 sequence (P32245 whole entry, the tested form may be a part): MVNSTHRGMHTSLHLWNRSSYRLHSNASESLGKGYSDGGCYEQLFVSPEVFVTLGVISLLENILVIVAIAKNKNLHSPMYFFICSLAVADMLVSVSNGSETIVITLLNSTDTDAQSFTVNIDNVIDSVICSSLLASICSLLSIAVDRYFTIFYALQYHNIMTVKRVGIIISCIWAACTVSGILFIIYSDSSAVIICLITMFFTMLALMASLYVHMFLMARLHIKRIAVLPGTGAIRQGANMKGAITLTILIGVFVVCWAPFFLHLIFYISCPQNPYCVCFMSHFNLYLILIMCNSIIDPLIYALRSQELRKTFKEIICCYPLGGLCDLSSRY
T3 sequence (P41968 whole entry, the tested form may be a part): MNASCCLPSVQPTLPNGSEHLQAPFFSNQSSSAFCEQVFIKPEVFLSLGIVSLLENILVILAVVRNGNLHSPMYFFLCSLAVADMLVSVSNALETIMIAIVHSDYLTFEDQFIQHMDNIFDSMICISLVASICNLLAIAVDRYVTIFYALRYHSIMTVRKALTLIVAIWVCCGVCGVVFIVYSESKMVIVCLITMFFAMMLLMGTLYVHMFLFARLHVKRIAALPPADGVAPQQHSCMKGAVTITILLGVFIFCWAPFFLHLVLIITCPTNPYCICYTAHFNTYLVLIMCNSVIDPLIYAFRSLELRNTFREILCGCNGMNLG
T2 sequence (P33032 whole entry, the tested form may be a part): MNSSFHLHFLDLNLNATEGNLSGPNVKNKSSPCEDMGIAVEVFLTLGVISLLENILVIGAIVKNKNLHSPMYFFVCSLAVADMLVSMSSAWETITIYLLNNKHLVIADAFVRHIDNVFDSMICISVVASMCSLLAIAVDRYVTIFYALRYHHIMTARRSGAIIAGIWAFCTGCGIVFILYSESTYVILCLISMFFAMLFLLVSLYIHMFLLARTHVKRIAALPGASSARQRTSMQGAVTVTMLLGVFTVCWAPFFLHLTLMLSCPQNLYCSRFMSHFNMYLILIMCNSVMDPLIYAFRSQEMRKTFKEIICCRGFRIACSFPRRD

Regarding `CSCC[C@H](NC(=O)[C@@H]1Cc2cn(nn2)C[C@H](NC(=O)[C@@H](N)CCCCN)C(=O)N[C@@H](C)C(=O)N[C@H](Cc2ccccc2)C(=O)N[C@@H](CCCNC(=N)N)C(=O)N[C@@H](Cc2c[nH]c3ccccc23)C(=O)N1)C(=O)O`, the half-maximal effective concentration (EC50) was 28.8 nM in test [1], 375 nM in [4], 2.8 nM in [5] and 633 nM in test [6]. In addition, the Emax in test [2] was determined as 130%; in test [3] it was 104%.
For the compound `CSCC[C@H](NC(=O)[C@@H]1Cc2cn(nn2)C[C@H](NC(=O)[C@@H](N)CCCCN)C(=O)N[C@@H](Cc2cnc[nH]2)C(=O)N[C@H](Cc2ccccc2)C(=O)N[C@@H](CCCCN)C(=O)N[C@@H](Cc2c[nH]c3ccccc23)C(=O)N1)C(=O)O`, the EC50 in [1] was 124 nM; in [4], more than 3000 nM; in test [5], 12.7 nM; in test [6], more than 3000 nM. The Emax came out at 13% in test [7] and 40% in [8].
As to `C[C@H](NC(=O)[C@@H]1Cc2cn(nn2)C[C@H](NC(=O)[C@@H](N)CCCCN)C(=O)N[C@@H](Cc2cnc[nH]2)C(=O)N[C@H](Cc2ccccc2)C(=O)N[C@@H](CCCNC(=N)N)C(=O)N[C@@H](Cc2c[nH]c3ccccc23)C(=O)N1)C(=O)O`, the EC50 was 17.9 nM in test [1], 635 nM in test [4], 2.3 nM in test [5] and 162 nM in test [6]. For the same compound, the Emax in test [2] is 126%; in test [3], 107%.
With `CC(=O)N[C@@H](CCCNC(=N)N)C(=O)N[C@H]1CSSC[C@@H](C(N)=O)NC(=O)[C@H](Cc2c[nH]c3ccccc23)NC(=O)[C@H](CCCNC(=N)N)NC(=O)[C@@H](Cc2ccccc2)NC(=O)[C@H](Cc2c[nH]cn2)NC(=O)[C@@H](C)NC1=O`, the EC50 in test [4] turned out to be 110 nM.
Turning to `CSCC[C@H](NC(=O)[C@@H]1Cc2cn(nn2)C[C@H](NC(=O)[C@@H](N)CCCCN)C(=O)N[C@@H](Cc2c[nH]c3ccccc23)C(=O)N[C@H](Cc2ccccc2)C(=O)N[C@@H](CCCNC(=N)N)C(=O)N[C@@H](Cc2cnc[nH]2)C(=O)N1)C(=O)O`, the EC50 in test [1], in [4], in [5] and in test [6] was more than 3000 nM throughout. For the same compound, the Emax in [9] was 28%; in [10], 48%; in test [7], 0%; in test [8], 0%.
As for `CSCC[C@H](NC(=O)[C@@H]1Cc2cn(nn2)C[C@H](NC(=O)[C@@H](N)CCCCN)C(=O)N[C@@H](Cc2cnc[nH]2)C(=O)N[C@H](Cc2ccccc2)C(=O)N[C@@H](CCCNC(=N)N)C(=O)N[C@@H](Cc2csc3ccccc23)C(=O)N1)C(=O)O`, the EC50 was 63.7 nM in test [1], more than 3000 nM in [4], 7.6 nM in test [5] and 821 nM in test [6]. For the same compound, the Emax in [3] is 96%; in [7], 59%.
With `CSCC[C@H](NC(=O)[C@@H]1Cc2cn(nn2)[C@@H](CCCNC(=N)N)C(=O)N[C@@H](Cc2cnc[nH]2)C(=O)N[C@H](Cc2ccccc2)C(=O)N[C@@H](CCCNC(=N)N)C(=O)N[C@@H](Cc2c[nH]c3ccccc23)C(=O)N1)C(=O)O`, the EC50 amounted to 9.6 nM in [1], 916 nM in test [4], 3.2 nM in [5] and 160 nM in test [6]. The results for the Emax in [2] and in test [3] were 106% and 112%, respectively.
`CSCC[C@H](NC(=O)[C@@H]1Cc2cn(nn2)CCC[C@H](N)C(=O)N[C@@H](Cc2cnc[nH]2)C(=O)N[C@H](Cc2ccccc2)C(=O)N[C@@H](CCCNC(=N)N)C(=O)N[C@@H](Cc2c[nH]c3ccccc23)C(=O)N1)C(=O)O`: the EC50 in test [1] was 720 nM; in test [4], more than 3000 nM; in test [5], 185 nM; in test [6] it was more than 3000 nM. Also, the values for the maximal response (Emax) in test [7] and in [8] were 3% and 16%, respectively.
`CSCC[C@H](NC(=O)[C@@H]1Cc2cn(nn2)C[C@H](NC(=O)[C@@H](N)CCCNC(=N)N)C(=O)N[C@@H](Cc2cnc[nH]2)C(=O)N[C@H](Cc2ccccc2)C(=O)N[C@@H](CCCNC(=N)N)C(=O)N[C@@H](Cc2c[nH]c3ccccc23)C(=O)N1)C(=O)O`: the EC50 in test [1] stood at 43.3 nM; in test [4], 752 nM; in test [5] it was 11.4 nM; in test [6] it was 291 nM. For the same compound, the Emax worked out at 85% in test [2] and 102% in test [3].
With `CC[C@@H](C)[C@H]1NC(=O)[C@H](Cc2cnc[nH]2)NC(=O)[C@@H](NC(=O)[C@@H](N)CCCCN)Cn2cc(nn2)C[C@@H](C(=O)N[C@@H](CCSC)C(=O)O)NC(=O)[C@H](Cc2c[nH]c3ccccc23)NC(=O)[C@H](CCCNC(=N)N)NC1=O`, the EC50 in [1], in test [4], in test [5] and in test [6] was more than 3000 nM throughout. Moreover, the Emax in test [9] is 13%; in test [10] it was 42%; in test [7], 0%; in test [8] it was 0%.
As to `CSCC[C@H](NC(=O)[C@@H]1Cc2cn(nn2)C[C@H](NC(=O)[C@@H](N)CCCCN)C(=O)N[C@@H](Cc2cnc[nH]2)C(=O)N[C@H](Cc2ccccc2)C(=O)N[C@@H](CCCNC(=N)N)C(=O)N[C@@H](C)C(=O)N1)C(=O)O`, the EC50 in test [1] is more than 3000 nM; in test [4], 809 to 3000 nM; in [5] it was more than 3000 nM; in test [6], 1910 to 3000 nM. In addition, the Emax in test [9] was determined as 16%; in [10], 19%; in [7], 18%; in test [8] it was 17%.
Consider `CSCC[C@H](NC(=O)[C@@H]1Cc2cn(nn2)C[C@H](NC(=O)[C@@H](N)CCCCN)C(=O)N[C@@H](Cc2cnc[nH]2)C(=O)N[C@H](C)C(=O)N[C@@H](CCCNC(=N)N)C(=O)N[C@@H](Cc2c[nH]c3ccccc23)C(=O)N1)C(=O)O`, for which the EC50 was 943 nM in [1], more than 3000 nM in test [4], 112 nM in [5] and more than 3000 nM in test [6]. Also, the Emax worked out at 8% in test [7] and 33% in test [8].
For the compound `CSCC[C@H](NC(=O)[C@@H]1Cc2cn(nn2)C[C@H](NC(=O)[C@@H](N)CCCCN)C(=O)N[C@@H](Cc2cnc[nH]2)C(=O)N[C@H](Cc2ccccc2)C(=O)N[C@@H](C)C(=O)N[C@@H](Cc2c[nH]c3ccccc23)C(=O)N1)C(=O)O`, the EC50 was 684 nM in test [1], more than 3000 nM in test [4], 258 nM in [5] and more than 3000 nM in test [6]. The Emax in test [7] stood at 5%; in test [8], 10%.
For the compound `CSCC[C@H](NC(=O)[C@@H]1Cc2cn(nn2)C[C@H](NC(=O)[C@@H](N)CCCCN)C(=O)N[C@@H](Cc2cnc[nH]2)C(=O)N[C@H](Cc2ccccc2)C(=O)N[C@@H](CCCN)C(=O)N[C@@H](Cc2c[nH]c3ccccc23)C(=O)N1)C(=O)O`, the EC50 in test [1] was 730 nM; in test [4] it was more than 3000 nM; in test [5] it was 318 nM; in test [6] it was more than 3000 nM. Also, the results for the Emax in test [7] and in test [8] were 9% and 12%, respectively.
As to `CSCC[C@H](NC(=O)[C@@H]1Cc2cn(nn2)C[C@H](NC(=O)[C@H](C)N)C(=O)N[C@@H](Cc2cnc[nH]2)C(=O)N[C@H](Cc2ccccc2)C(=O)N[C@@H](CCCNC(=N)N)C(=O)N[C@@H](Cc2c[nH]c3ccccc23)C(=O)N1)C(=O)O`, the EC50 in test [1] came to 2 nM; in test [4] it was 137 nM; in [5] it was 1.4 nM; in [6], 19.4 nM. Besides, the Emax in test [2] came to 123%; in test [3], 111%.
As to `CSCC[C@H](NC(=O)[C@@H]1Cc2cn(nn2)C[C@H](NC(=O)[C@@H](N)CCCCN)C(=O)N[C@@H](Cc2cnc[nH]2)C(=O)N[C@@H](Cc2ccccc2)C(=O)N[C@@H](CCCNC(=N)N)C(=O)N[C@@H](Cc2c[nH]c3ccccc23)C(=O)N1)C(=O)O`, the EC50 in [1] is 792 nM; in test [4], more than 3000 nM; in test [5], 678 nM; in [6] it was more than 3000 nM. Moreover, the results for the Emax in test [7] and in test [8] were 1% and 32%, respectively.

The values are drawn from ChEMBL document CHEMBL4028868, “Click-Chemistry-Mediated Synthesis of Selective Melanocortin Receptor 4 Agonists” (J Med Chem, 2017).
